Screening data as filed in PubChem BioAssay.
The full list was thinned out, with hits kept by preference.
L major viab: inhibitors of Leishmania major promastigote growth; inhibition, % at 10 µM; 200,000 tested, 9% active; Leishmania major promastigotes, resazurin fluorescence viability; in the data active means inhibition above about 50%;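 further: promastigotes grown with compound for 44 hours at 28 °C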
MDM2 E3 inh: Mdm2 E3 ligase (human) inhibition; Q00987; cell-based MDM2 ubiquitination luciferase reporter, 2 h; 0 = plate control, 100 = twice control, blank-subtracted; signal enhancement, % at 5 µM; 210,000 tested, 0.11% active;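 active means signal enhancement of 30% or more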;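 further: luminescence tracks abundance of the self-degrading MDM2-luciferase fusion protein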
Target sequence (Q00987 whole entry, looked up, the tested form may be a part): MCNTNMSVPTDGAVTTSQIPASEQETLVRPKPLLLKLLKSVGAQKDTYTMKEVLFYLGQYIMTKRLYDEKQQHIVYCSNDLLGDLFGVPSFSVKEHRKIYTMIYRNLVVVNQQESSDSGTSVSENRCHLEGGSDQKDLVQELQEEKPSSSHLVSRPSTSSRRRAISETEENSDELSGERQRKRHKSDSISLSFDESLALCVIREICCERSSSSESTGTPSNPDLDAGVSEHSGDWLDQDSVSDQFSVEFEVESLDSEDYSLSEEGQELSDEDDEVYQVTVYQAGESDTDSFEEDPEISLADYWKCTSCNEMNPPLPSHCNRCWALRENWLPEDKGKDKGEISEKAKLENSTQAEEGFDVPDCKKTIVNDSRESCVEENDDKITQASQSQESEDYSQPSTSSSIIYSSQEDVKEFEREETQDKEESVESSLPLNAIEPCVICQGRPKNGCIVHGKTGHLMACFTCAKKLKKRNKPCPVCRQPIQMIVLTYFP
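Test system: stable mammalian line carrying autodegrading MDM2–luciferase fusion reporter; quantity: 2000 cells in each well; times: 4 h cell settling then 2 h compound exposure, 37 °C; detection: luminescence with SteadyLite reagent, 15 min at room temperature; evaluation: percent signal gain over controls, blank-subtracted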
S1P3 antagonist: S1P3 (human) receptor antagonism. CHO S1P3 NFAT-BLA reporter, FRET fluorescence, antagonist mode. inhibition, % at 4.98 µM. 170,000 tested, 0.27% active. AID 485;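 active means inhibition above the plate cutoff, the mean inhibition of test wells on that plate plus 3 SD, cut at about 28% in these data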;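 further: cells challenged with S1P at its EC80 of 0.8 µM; blue over green emission ratio from cleaved BLA substrate after 4 h stimulation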
S1P4 ag: activates the human S1P4 receptor; AID 1509; activation, % at 4.98 µM; S1P4-expressing cell line, agonist reporter assay; 220,000 tested, 0.35% active; O95977; in the data active means activation above about 11%
S1P4 antagonist: blocks the human S1P4 receptor; inhibition, % at 4.98 µM; AID 1510; O95977; 220,000 tested, 0.26% active; S1P4-expressing cells, antagonist mode, reporter read-out; in the data active means inhibition above about 29%
S1P4 ag conf: confirmation of human S1P4 receptor agonists. shares compounds with S1P4 ag. S1P4 agonist cell-based reporter assay. activation, % at 4.98 µM. 740 tested, 7% active; in the data active means activation above about 12%
S1P1 ag: counter-screen for S1P4 agonists: agonists of human S1P1; 740 tested, 4% active; S1P1 agonist cell-based assay, activation; activation, % at 4.98 µM; shares compounds with S1P4 ag; in the data active means activation above about 21%
S1P4 antag conf: human S1P4 antagonism, confirmation. shares compounds with S1P4 antagonist. S1P4-expressing cell line, antagonist mode, reporter read-out. inhibition, % at 4.98 µM. 520 tested, 71% active; in the data active means inhibition above about 30%
S1P1 antagonist: human S1P1 antagonism as S1P4 antagonist counter-screen; shares compounds with S1P4 antagonist; cell-based S1P1 antagonist counterscreen, inhibition; inhibition, % at 4.98 µM; 520 tested, 37% active; AID 1564; in the data active means inhibition above about 40%;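 further: receptor stimulated with S1P near its EC80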
Hits are given with their value; i = inactive; nt = no result shown.

SMILES	L major viab	MDM2 E3 inh	S1P3 antagonist	S1P4 ag	S1P4 antagonist	S1P4 antag conf	S1P1 antagonist	others
O=[N+]([O-])c1cccc(NC(=S)NCCc2ccccc2)c1	i	i	i	20.3	i	nt	nt	S1P4 ag conf=i;S1P1 ag=i
Nn1c(SCC(=O)Nc2cccc(F)c2)nnc1C1CCCCC1	i	i	i	17.9	i	nt	nt	S1P4 ag conf=i;S1P1 ag=i
CCOC(=O)CN/C=C(\C#N)c1ccccc1	i	i	i	i	i	nt	nt
Cc1[nH]n2c(=O)cc(C(C)(C)C)nc2c1-c1ccccc1	99	i	i	i	34	i	i
Cc1ccc(Nc2cc(C)c3ccc(O)cc3n2)cc1C	nt	i	i	11	75	80	i	S1P4 ag conf=i;S1P1 ag=i
O=C(CNC(=O)c1ccc(F)cc1)N/N=C/c1cn[nH]c1-c1ccccc1	i	i	i	16.5	i	nt	nt	S1P4 ag conf=i;S1P1 ag=i
CCn1c(=O)c(-c2nc3ccccc3[nH]2)c(O)c2ccccc21	i	i	i	35.4	i	nt	nt	S1P4 ag conf=i;S1P1 ag=i
O=C(NCc1cccnc1)C(=O)N/N=C/c1ccc([N+](=O)[O-])cc1	i	i	i	i	30	i	i
O=c1cc(O)c2c(=O)n(Cc3ccccc3)c3ccccc3c2o1	i	i	i	i	89	i	i
CCCC/C(O)=C1\C(=O)CC(C)(C)CC1=NCCCCCC(=O)O	i	i	i	i	i	nt	nt
O=C(NCc1ccco1)c1cc2ccc(O)cc2oc1=O	i	i	i	111.7	i	nt	nt	S1P4 ag conf=50.8;S1P1 ag=84.3
Cc1ccc2cc(CN(CCN3CCOCC3)Cc3nnnn3Cc3ccco3)c(=O)[nH]c2c1C	i	i	i	i	i	nt	nt
O=C(OCn1ncc(Br)c(Br)c1=O)c1ccccc1Cl	101	i	nt	i	48	115	i
CC1Cc2ccccc2N1CC(=O)NC(=O)NC(C)(C)C (configuration not stated)	i	i	i	i	i	nt	nt
CCOC(=O)CSc1ccc(-c2nc3ccccc3[nH]2)cn1	i	i	nt	19.1	i	nt	nt	S1P4 ag conf=i;S1P1 ag=i
CC(Sc1ccc(Cl)cc1)C(=O)Nc1ccc2c(c1)OCO2 (configuration not stated)	i	nt	nt	i	i	nt	nt
CN(C)c1ccc(CNC(=O)C2CCC(CNc3c(N4CCCCC4)c(=O)c3=O)CC2)cc1 (configuration not stated)	nt	i	i	i	i	nt	nt
CSc1ccc(/C=C(\NC(=O)c2ccc(C)cc2)C(=O)NN)cc1	nt	i	i	i	i	nt	nt
Cc1ccc(SCCC(=O)N2CCOCC2)cc1	i	i	i	i	29	i	i
Cc1ccc(N=c2oc3cc(O)ccc3cc2C(N)=O)cc1	i	i	i	34.7	i	nt	nt	S1P4 ag conf=i;S1P1 ag=i
Cc1ccc2oc(=O)n(CCCOc3ccccc3)c2c1	i	i	i	i	34	i	i
c1ccc(Cc2noc(CN3CCC(CN4CCOCC4)CC3)n2)cc1	i	i	i	i	i	nt	nt
Cc1cc(C)n(-c2ccc(C(=O)NC3CCCCC3)cc2)n1	i	i	i	i	i	nt	nt
O=C(NC(=S)N1CCN(c2ccc(Cl)cc2[N+](=O)[O-])CC1)c1ccco1	i	i	i	i	i	nt	nt
O=c1c(Cl)c(Cl)cnn1Cc1ccccc1Cl	76	i	i	i	46	115	58
SMILES	L major viab	MDM2 E3 inh	S1P3 antagonist	S1P4 ag	S1P4 antagonist	S1P4 antag conf	S1P1 antagonist	others
CN(C)/C=N/N(C)c1ncccc1[N+](=O)[O-]	nt	i	i	i	i	nt	nt
Nc1nc(NCC2CCCO2)nc(Nc2ccc(F)cc2)c1[N+](=O)[O-] (configuration not stated)	i	i	i	25.3	i	nt	nt	S1P4 ag conf=i;S1P1 ag=i
CCOc1ccc(NC(=O)CSc2ncc(-c3ccc(F)cc3)n2Cc2ccco2)cc1	nt	nt	i	i	i	nt	nt
CN1CCN(CCCNC(=O)c2ccc(/C=C3\Sc4ccccc4N(Cc4ccc(F)cc4)C3=O)cc2)CC1	100.3	i	i	23.1	i	nt	nt	S1P4 ag conf=i;S1P1 ag=i
COc1ccc(/C=C/C(=O)c2cc(F)ccc2OC(=O)c2ccccc2OC)cc1OC	i	i	i	i	47	82	99
Cn1c(=O)nc2n(Cc3ccccc3)c3cccc(Cl)c3cc-2c1=O	i	i	i	i	i	nt	nt
COc1ccc(NC(=S)N2CCN(c3ccccn3)CC2)cc1OC	i	i	i	27.6	i	nt	nt	S1P4 ag conf=i;S1P1 ag=i
Cc1nn(C)cc1/C=N/NC(=O)Cn1nnc(N)n1	nt	i	i	i	i	nt	nt
C=CCNC(=O)c1ccc(OC)cc1	nt	i	i	14.7	i	nt	nt	S1P4 ag conf=i;S1P1 ag=i
O=[N+]([O-])c1ccc2c(c1)CNc1ccccc1O2	i	i	i	33.1	i	nt	nt	S1P4 ag conf=i;S1P1 ag=i
S=c1[nH]nc(C23CC4CC(CC(C4)C2)C3)n1Cc1ccco1	i	i	i	i	i	nt	nt
O=c1c(Cl)c(Cl)cnn1-c1ccccc1	90	i	i	i	101	122	72
CCOC(=O)c1ccccc1NC(=O)c1c(O)c2ccccc2n(CC)c1=O	i	i	i	i	i	nt	nt
O=C(Nc1ccc(O)cc1C(=O)O)c1ccc2c(c1)C(=O)N(Cc1ccco1)C2=O	i	i	i	i	i	nt	nt
CCCC(c1nnnn1C1CCCCC1)N1CCN(C2CCCC2)CC1 (configuration not stated)	i	i	i	i	i	nt	nt
CC12CCC(C/C1=N/NC(=O)COc1ccccc1Cl)C2(C)C (configuration not stated)	i	i	i	i	i	nt	nt
N=C1SCC(=O)N1c1ncc(Cc2ccccc2Cl)s1	i	i	i	i	48	94	98
O=C(CCCSc1nc(-c2ccco2)cc(C(F)(F)F)n1)Nc1ccc2c(c1)OCO2	i	i	i	i	i	nt	nt
CC(C)(C)c1ccc(N/N=C(\C#N)S(=O)(=O)C(C)(C)C)cc1	i	i	i	28.8	i	nt	nt	S1P4 ag conf=i;S1P1 ag=i
COc1ccccc1CC(=O)NNS(=O)(=O)c1ccccc1[N+](=O)[O-]	i	i	i	i	i	nt	nt
O=C(NC(Cc1ccccc1)C(=O)O)/C(=C/c1ccccc1)NC(=O)c1ccccc1 (configuration not stated)	i	i	i	i	45	i	i
Cn1c(=O)c2c(O)c([N+](=O)[O-])c(=O)n(C)c2n(C)c1=O	nt	i	i	i	i	nt	nt
Cc1ccc2[nH]c(=O)c(CN(C)C(=O)c3cccs3)cc2c1	i	i	i	21.6	i	nt	nt	S1P4 ag conf=i;S1P1 ag=i
Cc1sc(N)c(C(=O)c2ccccc2)c1C	i	i	i	i	i	nt	nt
COc1ccc(NC(=O)CSc2nc(C)cs2)c(OC)c1	i	i	i	73.9	i	nt	nt	S1P4 ag conf=i;S1P1 ag=i
O=C(C[n+]1cc(-c2ccc(Cl)cc2)n2c1CCCCC2)c1ccccc1	nt	i	i	i	i	nt	nt
CCC(C)C(=O)Nc1nc(C)c(-c2csc(Nc3cc(Cl)ccc3OC)n2)s1 (configuration not stated)	i	i	nt	i	i	nt	nt
